Assay results published in ChEMBL document CHEMBL1140862, “Berberine analogues as a novel class of the low-density-lipoprotein receptor up-regulators: synthesis, structure-activity relationships, and cholesterol-lowering efficacy” (J Med Chem, 2009).

Test system: HepG2
Assay: Induction of LDLR mRNA expression in human HepG2 cells after 12 hrs by RT-PCR assay relative to untreated control
Format: functional
Summary of the method: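 HepG2 cells kept in RPMI-1640 with 10% FBS, moved 24 h before dosing to 10% LPDS, then at ~80% confluence to RPMI-1640 with 0.5% LPDS plus compound (5.0 µg/mL in table; concentrations as indicated in figure), 12 h, 37 °C. Total RNA reverse-transcribed, TaqMan real-time PCR, comparative CT method with GAPDH reference; fold of untreated cells (=1); mean of three experiments.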

Structure (SMILES): COc1ccc2c(c1OC)C[N+]1(C)CCc3cc4c(cc3C1C2)OCO4.[I-] (stereo not given)
- fold change (FC): 1.1

Structure (SMILES): CCOc1cc2c(cc1O)-c1cc3ccc(OC)c(OC)c3c[n+]1CC2.[Br-]
- fold change (FC): 0.9

Structure (SMILES): CCCOc1cc2c(cc1OCCC)-c1cc3ccc(OC)c(OC)c3c[n+]1CC2.[Br-]
- fold change (FC): 0.9

Structure (SMILES): COc1ccc2cc3[n+](cc2c1OC)CCc1cc(OCc2ccccc2)c(OCc2ccccc2)cc1-3.[Br-]
- fold change (FC): 1

Structure (SMILES): CCCCc1c2[n+](cc3c(OC)c(OC)ccc13)CCc1cc3c(cc1-2)OCO3.[Cl-]
- fold change (FC): 0.9

Structure (SMILES): CCCCCCc1c2[n+](cc3c(OC)c(OC)ccc13)CCc1cc3c(cc1-2)OCO3.[Cl-]
- fold change (FC): 1

Structure (SMILES): CCCCc1c2[n+](cc3cc(OC)c(OC)cc13)CCc1cc3c(cc1-2)OCO3.[Cl-]
- fold change (FC): 0.9

Structure (SMILES): CCCc1c2[n+](cc3c(OC)c(OC)ccc13)CCc1cc3c(cc1-2)OCO3.[Cl-]
- fold change (FC): 0.9

Structure (SMILES): COc1cc2c[n+]3c(c(Cc4ccccc4)c2cc1OC)-c1cc2c(cc1CC3)OCO2.[Br-]
- fold change (FC): 1

Structure (SMILES): COc1cc2c[n+]3c(c(C)c2cc1OC)-c1cc2c(cc1CC3)OCO2.[Cl-]
- fold change (FC): 0.9

Structure (SMILES): COc1ccc2c(C)c3[n+](cc2c1OC)CCc1cc2c(cc1-3)OCO2.[Cl-]
- fold change (FC): 1.1

Structure (SMILES): CCc1c2[n+](cc3c(OC)c(OC)ccc13)CCc1cc3c(cc1-2)OCO3.[Cl-]
- fold change (FC): 1.04

Structure (SMILES): COc1ccc2c(c1OC)C[N+]1(CCO)CCc3cc4c(cc3C1C2)OCO4.[Br-] (stereo not given)
- fold change (FC): 1.2

Structure (SMILES): CCCC[N+]12CCc3cc4c(cc3C1Cc1ccc(OC)c(OC)c1C2)OCO4.[Br-] (stereo not given)
- fold change (FC): 1.1

Structure (SMILES): CCOC(=O)C[N+]12CCc3cc4c(cc3C1Cc1ccc(OC)c(OC)c1C2)OCO4.[Br-] (stereo not given)
- fold change (FC): 0.8
